Experimental data from ChEMBL document CHEMBL3085708, “Identification and profiling of 3,5-dimethyl-isoxazole-4-carboxylic acid [2-methyl-4-((2S,3'S)-2-methyl-[1,3']bipyrrolidinyl-1'-yl)phenyl] amide as histamine H(3) receptor antagonist for the treatment of depression” (Bioorg Med Chem Lett, 2013).
In brackets after ≈: the same amount, converted by molar mass.

How the values were obtained:
Hepatocyte = test: Intrinsic clearance in human hepatocytes measured per 10^6 cells; type: ADME, cell-based
Procedure, shortened: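 Intrinsic clearance in human hepatocytes, expressed as mL h−1 per 10^6 hepatocytes, n = 4.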

Mus musculus [1] = test: Toxicity in mouse assessed as effect on motility at 30 mg/kg, po; type: organism-based; parameters: dose 30 mg/kg, route oral; conditions: in vivo
Procedure, shortened: (§1)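 Acute oral group toxicity in mice: behavioural side effects scored (social interaction, motility, preconvulsant signs, convulsions, tremor) after single po doses of 30 and 100 mg/kg.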

[2] = Mutagenic activity in micronucleus (unknown origin) at 5 to 950 ug/mL in presence of human liver microsomes; type: toxicity
Procedure, shortened: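 In vitro micronucleus test; concentrations 5 to 950 µg/mL, run with and without metabolic activation by human liver microsomes.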

Mus musculus [3] = test: Toxicity in mouse assessed as effect on social interaction at 30 mg/kg, po; type: organism-based; parameters: dose 30 mg/kg, route oral; conditions: in vivo; procedure, shortened: as §1
Mus musculus [4] = test: Toxicity in mouse assessed as effect on convulsion at 30 mg/kg, po; type: organism-based; parameters: dose 30 mg/kg, route oral; conditions: in vivo; procedure, shortened: as §1
Rattus norvegicus = test: Plasma clearance in Sprague-Dawley rat at 2 mg/kg, iv; type: ADME, organism-based; parameters: dose 2 mg/kg, route intravenous; conditions: in vivo
Procedure, shortened: (§2)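 Male Sprague-Dawley rats dosed 2 mg/kg iv in saline (0.5 mg/mL) and 10 mg/kg po in 0.5% MC/0.2% Tween80 (1.0 mg/mL); plasma and brain concentrations followed.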

Heart = test: Toxicity in guinea pig heart assessed as effect on coronary pressure at 0.1 to 30 uM; type: tissue-based, Cavia porcellus
[5] = Drug metabolism in human liver microsomes; type: ADME; conditions: read-out: Drug metabolism
[6] = AUC (0 to infinity) in OF1 mouse plasma at 2 mg/kg, iv; type: ADME, organism-based; parameters: time infinity, dose 2 mg/kg, route intravenous
Procedure, shortened: (§3)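 Single-dose PK; male OF1 mice and male Sprague-Dawley rats, 2 mg/kg iv and 10 mg/kg po. Mouse vehicles: iv 50% 1-methyl-2-pyrrolidinone in saline (1.0 mg/mL); po 5% DMSO/0.5% MC/0.2% Tween80 (1.0 mg/mL). Rat vehicles: iv saline (0.5 mg/mL); po 0.5% MC/0.2% Tween80 (1.0 mg/mL). Plasma and brain exposure read as AUC0-∞ and t1/2.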

[7] = Elimination half life in Sprague-Dawley rat plasma at 10 mg/kg, po; type: ADME, organism-based; parameters: dose 10 mg/kg, route oral; conditions: read-out: beta t1/2 (converted); procedure, shortened: as §3
[8] = Drug metabolism in rabbit liver microsomes; type: ADME, Oryctolagus cuniculus, Microsome; conditions: read-out: Drug metabolism
[9] = Tmax in Sprague-Dawley rat brain at 10 mg/kg, po; type: ADME, organism-based; parameters: dose 10 mg/kg, route oral; procedure, shortened: as §2
[10] = AUC (0 to infinity) in OF1 mouse brain at 2 mg/kg, iv; type: ADME, organism-based; parameters: time infinity, dose 2 mg/kg, route intravenous; procedure, shortened: as §3
[11] = Oral bioavailability in Sprague-Dawley rat at 10 mg/kg; type: ADME, organism-based; conditions: in vivo; procedure, shortened: as §2
[12] = AUC (0 to infinity) in Sprague-Dawley rat brain at 2 mg/kg, iv; type: ADME, organism-based; parameters: time infinity, dose 2 mg/kg, route intravenous; procedure, shortened: as §3
Mus musculus [13] = test: Toxicity in mouse assessed as effect on neurological activity at 10 to 30 mg/kg, po by Irwin test; type: organism-based; parameters: dose 10-30 mg/kg, route oral; conditions: in vivo
Procedure, shortened: (§4)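 Irwin exploratory general behaviour study in male mice; single oral doses of 0, 10 and 30 mg/kg; behavioural, neurologic and autonomic effects observed.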

[14] = Tmax in OF1 mouse plasma at 10 mg/kg, po; type: ADME, organism-based; parameters: dose 10 mg/kg, route oral
Procedure, shortened: (§5)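 Male OF1 mice given 2 mg/kg iv (50% 1-methyl-2-pyrrolidinone in saline, 1.0 mg/mL) and 10 mg/kg po (5% DMSO/0.5% MC/0.2% Tween80, 1.0 mg/mL); plasma and brain exposure measured; B/P ratio from iv AUC.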

[15] = Drug metabolism in macaque liver microsomes; type: ADME, Microsome; conditions: macaca, read-out: Drug metabolism
[16] = Toxicity in guinea pig heart assessed as decrease in ventricular contraction at 10 uM relative to control; type: tissue-based, Cavia porcellus, Cardiac ventricle
[17] = Elimination half life in Sprague-Dawley rat brain at 10 mg/kg, po; type: ADME, organism-based; parameters: dose 10 mg/kg, route oral; conditions: read-out: beta t1/2 (converted); procedure, shortened: as §3
Homo sapiens = species on record: Homo sapiens; test: Inhibition of sigma-2 receptor (unknown origin) at 10 uM relative to control
[18] = Elimination half life in Sprague-Dawley rat plasma at 2 mg/kg, iv; type: ADME, organism-based; parameters: dose 2 mg/kg, route intravenous; conditions: read-out: beta t1/2 (converted); procedure, shortened: as §3
[19] = AUC (0 to infinity) in Sprague-Dawley rat brain at 10 mg/kg, po; type: ADME, organism-based; parameters: time infinity, dose 10 mg/kg, route oral; procedure, shortened: as §3
[20] = Elimination half life in OF1 mouse plasma at 10 mg/kg, po; type: ADME, organism-based; parameters: dose 10 mg/kg, route oral; conditions: read-out: beta t1/2 (converted); procedure, shortened: as §3
Mus musculus [21] = test: Toxicity in mouse assessed as effect on preconvulsion at 30 mg/kg, po; type: organism-based; parameters: dose 30 mg/kg, route oral; conditions: in vivo; procedure, shortened: as §1
Mus musculus [22] = test: Toxicity in mouse assessed as effect on behavioral activity at 10 to 30 mg/kg, po by Irwin test; type: organism-based; parameters: dose 10-30 mg/kg, route oral; conditions: in vivo; procedure, shortened: as §4
[23] = Tmax in OF1 mouse brain at 10 mg/kg, po; type: ADME, organism-based; parameters: dose 10 mg/kg, route oral; procedure, shortened: as §5
[24] = Oral bioavailability in OF1 mouse at 10 mg/kg; type: ADME, organism-based; conditions: in vivo; procedure, shortened: as §5
[25] = Ratio of AUC (0 to infinity) in brain to plasma in OF1 mouse at 2 mg/kg, iv; type: ADME, organism-based; parameters: dose 2 mg/kg, route intravenous; conditions: brain and plasma, read-out: Ratio AUC
[26] = AUC (0 to infinity) in OF1 mouse brain at 10 mg/kg, po; type: ADME, organism-based; parameters: time infinity, dose 10 mg/kg, route oral; procedure, shortened: as §3
[27] = Drug metabolism in rat liver microsomes; type: ADME; conditions: read-out: Drug metabolism
Mus musculus [28] = test: Plasma clearance in OF1 mouse at 2 mg/kg, iv; type: ADME, organism-based; parameters: dose 2 mg/kg, route intravenous; conditions: in vivo; procedure, shortened: as §5
Cytochrome P450 3A4 = Cytochrome P450 3A4 (Homo sapiens, UniProt P08684); test: Inhibition of CYP3A4 (unknown origin) after 4 hrs; type: ADME
Sequence of Cytochrome P450 3A4 (P08684 whole entry): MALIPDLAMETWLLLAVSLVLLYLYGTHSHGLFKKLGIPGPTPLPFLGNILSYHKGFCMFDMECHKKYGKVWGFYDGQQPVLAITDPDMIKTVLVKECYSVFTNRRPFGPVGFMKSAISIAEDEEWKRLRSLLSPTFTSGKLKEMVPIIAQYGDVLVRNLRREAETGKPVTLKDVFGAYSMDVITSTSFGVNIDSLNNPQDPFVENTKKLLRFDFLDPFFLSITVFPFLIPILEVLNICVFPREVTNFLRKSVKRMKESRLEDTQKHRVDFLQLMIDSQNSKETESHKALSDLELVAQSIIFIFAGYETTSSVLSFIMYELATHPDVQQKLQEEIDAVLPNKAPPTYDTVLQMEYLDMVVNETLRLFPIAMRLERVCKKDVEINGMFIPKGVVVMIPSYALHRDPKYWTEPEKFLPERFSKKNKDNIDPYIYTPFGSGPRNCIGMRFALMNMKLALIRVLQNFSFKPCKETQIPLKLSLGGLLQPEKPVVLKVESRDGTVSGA

[29] = Drug metabolism in human plasma at 100 ng/ml after 4 hrs; type: ADME, cell-free; conditions: read-out: Drug metabolism
Procedure, shortened: (§6)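 Compound spiked into blank plasma of human, mouse, rat, rabbit, macaque and dog at 100 ng/ml, then incubated in a 37 °C water bath for up to 4 h; percent metabolized reported.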

[30] = target: Sigma non-opioid intracellular receptor 1 (Homo sapiens) (UniProt Q99720); test: Inhibition of sigma-1 receptor (unknown origin) at 10 uM relative to control
Sequence of Sigma non-opioid intracellular receptor 1 (Homo sapiens) (Q99720 whole entry): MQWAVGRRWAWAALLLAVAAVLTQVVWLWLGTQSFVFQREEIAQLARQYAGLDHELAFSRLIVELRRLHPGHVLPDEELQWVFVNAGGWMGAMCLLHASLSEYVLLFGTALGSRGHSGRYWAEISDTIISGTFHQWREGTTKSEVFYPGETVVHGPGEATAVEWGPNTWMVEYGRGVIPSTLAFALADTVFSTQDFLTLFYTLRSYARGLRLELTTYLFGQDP

[31] = Volume of distribution in Sprague-Dawley rat at 2 mg/kg, iv; type: ADME, organism-based; parameters: dose 2 mg/kg, route intravenous; conditions: in vivo; procedure, shortened: as §2
[32] = Solubility of the compound in form of crystalline free base in water; type: physicochemical
[33] = Elimination half life in OF1 mouse brain at 10 mg/kg, po; type: ADME, organism-based; parameters: dose 10 mg/kg, route oral; conditions: read-out: beta t1/2 (converted); procedure, shortened: as §3
[34] = Drug metabolism in mouse plasma at 100 ng/ml after 4 hrs; type: ADME, cell-free; conditions: read-out: Drug metabolism; procedure, shortened: as §6
Histamine H3 receptor = Histamine H3 receptor (Rattus norvegicus, UniProt Q9QYN8); test: Displacement of [3H]-methylhistamine from rat histamine H3 receptor (445 amino acid residues) transfected in human 293 cells after 1 hr by scintillation counting analysis; type: cell-based
Sequence of Histamine H3 receptor (Q9QYN8 whole entry): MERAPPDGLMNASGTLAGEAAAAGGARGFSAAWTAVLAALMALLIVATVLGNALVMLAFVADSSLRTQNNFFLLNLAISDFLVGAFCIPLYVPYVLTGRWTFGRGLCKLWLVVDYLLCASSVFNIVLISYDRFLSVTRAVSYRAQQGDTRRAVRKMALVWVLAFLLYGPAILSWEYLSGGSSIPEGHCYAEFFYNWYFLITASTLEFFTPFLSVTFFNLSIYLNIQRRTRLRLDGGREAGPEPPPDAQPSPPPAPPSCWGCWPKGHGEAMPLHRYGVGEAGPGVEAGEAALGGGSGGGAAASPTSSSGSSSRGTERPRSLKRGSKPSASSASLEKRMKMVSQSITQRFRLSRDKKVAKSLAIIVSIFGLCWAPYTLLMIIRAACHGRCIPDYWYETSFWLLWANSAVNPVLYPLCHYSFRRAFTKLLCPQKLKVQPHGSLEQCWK

[35] = Drug metabolism in rabbit plasma at 100 ng/ml after 4 hrs; type: ADME, cell-free, Oryctolagus cuniculus; conditions: read-out: Drug metabolism; procedure, shortened: as §6
[36] = Cmax in OF1 mouse plasma at 10 mg/kg, po; type: ADME, organism-based; parameters: dose 10 mg/kg, route oral
Procedure, shortened: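 Oral PK at 10 mg/kg po in male OF1 mice (vehicle 5% DMSO/0.5% MC/0.2% Tween80, 1.0 mg/mL) and male Sprague-Dawley rats (vehicle 0.5% MC/0.2% Tween80, 1.0 mg/mL). Cmax and tmax taken from plasma and brain concentration–time profiles.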

[37] = Drug metabolism in rat plasma at 100 ng/ml after 4 hrs; type: ADME, cell-free; conditions: read-out: Drug metabolism; procedure, shortened: as §6
Cytochrome P450 2C9 = Cytochrome P450 2C9 (Homo sapiens, UniProt P11712); test: Inhibition of CYP2C9 (unknown origin) after 4 hrs; type: ADME
Sequence of Cytochrome P450 2C9 (P11712 whole entry): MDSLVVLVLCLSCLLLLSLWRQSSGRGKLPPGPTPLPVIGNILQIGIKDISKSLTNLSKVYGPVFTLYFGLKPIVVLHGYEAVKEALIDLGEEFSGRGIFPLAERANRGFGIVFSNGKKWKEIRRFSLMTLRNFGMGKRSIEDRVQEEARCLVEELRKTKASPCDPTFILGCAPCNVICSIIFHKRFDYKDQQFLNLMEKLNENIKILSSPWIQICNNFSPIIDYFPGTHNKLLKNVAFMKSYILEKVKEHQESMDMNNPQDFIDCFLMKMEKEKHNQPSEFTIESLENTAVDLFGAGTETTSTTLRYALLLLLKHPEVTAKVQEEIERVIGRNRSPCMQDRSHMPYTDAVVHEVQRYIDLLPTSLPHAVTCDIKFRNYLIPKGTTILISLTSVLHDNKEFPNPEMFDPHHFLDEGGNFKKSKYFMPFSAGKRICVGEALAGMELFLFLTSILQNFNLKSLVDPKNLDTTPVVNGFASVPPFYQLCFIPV

[38] = Drug metabolism in guinea pig liver microsomes; type: ADME, Cavia porcellus, Microsome; conditions: read-out: Drug metabolism
[39] = Tmax in Sprague-Dawley rat plasma at 10 mg/kg, po; type: ADME, organism-based; parameters: dose 10 mg/kg, route oral; procedure, shortened: as §2

SMILES: Cc1cc(N2CC[C@H](N3CCC[C@@H]3C)C2)ccc1NC(=O)c1c(C)noc1C
- CLH (Hepatocyte): 0.04 mL/h
- Activity (Mus musculus [1]): Non-toxic
- Activity [2]: Non-toxic
- Activity (Mus musculus [3]): Non-toxic
- Activity (Mus musculus [4]): Non-toxic
- clearance (Rattus norvegicus): 30 mL/min/kg
- Activity (Heart): Non-toxic
- metabolised [5]: < 5%
- AUC(0-inf) [6]: 670 ng·h/mL
- half-life [7]: 7.8 h
- metabolised [8]: < 5%
- Tmax [9]: 1 h
- AUC(0-inf) [10]: 1100 ng·h/mL
- bioavailability [11]: 56%
- AUC(0-inf) [12]: 1200 ng·h/mL
- Activity (Mus musculus [13]): Non-toxic
- Tmax [14]: 0.17 h
- metabolised [15]: < 5%
- inhibition at 10 µM [16]: 23%
- half-life [17]: 9.4 h
- inhibition (Homo sapiens): 73%
- half-life [18]: 1.2 h
- AUC(0-inf) [19]: 3400 ng·h/mL
- half-life [20]: 1.8 h
- Activity (Mus musculus [21]): Non-toxic
- Activity (Mus musculus [22]): Non-toxic
- Tmax [23]: 0.17 h
- bioavailability [24]: 57%
- Kp [25]: 1.6
- AUC(0-inf) [26]: 3100 ng·h/mL
- metabolised [27]: < 5%
- clearance (Mus musculus [28]): 50 mL/min/kg
- IC50 (Cytochrome P450 3A4): > 100 µM
- metabolised at 4 h, 100 ng/ml [29]: < 5%
- inhibition [30]: 73%
- Vd [31]: 2.8 L/kg
- solubility [32]: 110 µg/mL (≈ 288 µM)
- half-life [33]: 4.7 h
- metabolised at 4 h, 100 ng/ml [34]: < 5%
- Ki (Histamine H3 receptor): 0.0009 µM
- metabolised at 4 h, 100 ng/ml [35]: < 5%
- Cmax [36]: 1680 ng/mL
- metabolised at 4 h, 100 ng/ml [37]: < 5%
- IC50 (Cytochrome P450 2C9): > 100 µM
- metabolised [38]: 35%
- Tmax [39]: 0.5 h
